Laboratory results reported in ChEMBL document CHEMBL4513216, “Probing the Open Global Health Chemical Diversity Library for Multistage-Active Starting Points for Next-Generation Antimalarials” (ACS Infect Dis, 2020).

Assay: Toxicity liver stage against HepG2, at 10uM
Assay type: cell-based
Design: test concentration 10 uM, cell line HepG2-A16-CD81EGFP
Conditions: human, HepG2-A16-CD81EGFP cells; read-out: INHIBITION
Summary of the method: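 Uninfected HepG2-A16-CD81EGFP cells, 3 × 10^3 per well, 1536-well, plated on prespotted compound at 10 μM final, parasite-free screening media added to match infected plates; puromycin 10 μM positive, DMSO 0.5% negative; run in parallel with 48 h PbLuc assay at 37 °C, 5% CO2; viability by CellTiter-Glo luminescence, normalized to controls.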

SMILES | cytotoxicity at 10 µM
COc1ccccc1CNC(=O)CS(=O)(=O)Cc1ccccc1 | 3.26%
F[C@@H]1CN(CC2CCCCC2)C[C@@H]1OCc1nc2ccccc2o1 | 1.9%
O=C(c1nc(Cc2c[nH]c3ccccc23)no1)N1CCOCC1 | 11.1%
C[C@@H](O)CNC(=O)c1nc(CC(=O)Nc2cccc(C(F)(F)F)c2)no1 | 8.35%
CC1=Nc2c(c(=O)[nH]n2C(C)C)C(c2ccsc2)S1 (centres undefined) | -2.92%
Cn1c(CN2CCOCC2)cc(=O)c(O)c1CN1CCCCC1 | -3.15%
Cc1noc(C)c1C(=O)Nc1ccc2ncn(CC(C)C)c(=O)c2c1 | 8.75%
O=C(Cc1ccc(F)cc1)NCC(O)(c1cccs1)C1CC1 (centres undefined) | -39.3%
COc1cc(C(=O)NCCc2ccc(OC)c(OC)c2)on1 | 1.84%
O=C(c1cscn1)N1CCC2(CCN(S(=O)(=O)c3ccccc3)C2)C1 (centres undefined) | 11%
O=C([C@@H]1CCO[C@@H]2CCN(Cc3ccco3)C[C@H]21)N1CCCCO1 | 9.76%
Cc1n[nH]/c(=N\C(=O)c2c3c(nc4onc(C)c24)CCC3)s1 | -1.88%
COC(=O)Cn1cccc(S(=O)(=O)N2CCC(C)CC2)c1=O | -2.85%
CC(C)(C)C(=O)Cn1nc(-c2ccccc2F)ccc1=O | -8.46%
O=C(NCCCN1CCOCC1)c1cccc(OCc2ccccc2)c1 | -4.87%
COc1ccc(N2CCN(C(=O)C(C)n3cc(Br)cn3)CC2)cc1 (centres undefined) | 11.4%
COCCNc1cc(C)nn2cnnc12 | -1.63%
Cn1c(=O)oc2cc(S(=O)(=O)N3CCCCC3)c(Cl)cc21 | 19%
CCn1ncc(CN(C)C(=O)c2ccn(C)n2)c1C | 6.5%
COc1cc(C2SCC(=O)Nc3[nH]ncc32)cc2c1OCO2 (centres undefined) | 5.28%
CCNC(=O)c1nnc2ccc(N3CCOCC3)cc2n1 | 3.56%
O=C(CC1CC1)N1C[C@@H](O)[C@H](N2CCN(c3ccccc3)CC2)C1 | -0.38%

SMILES | cytotoxicity at 10 µM
CC(C)(C)c1cc(C(=O)N2CCC(c3cnccn3)CC2)[nH]n1 | 0.775%
O=C(CC1CCCC1)N1CCCC1c1ccc(CN2CCOCC2)cn1 (centres undefined) | 1.37%
O=C1Nc2ccccc2CNC12CCN(CC1CCCC1)CC2 | 6.39%
CC(C)CNC(=O)c1cc(C2CC2)nc2c1c(C1CCCN1)nn2C (centres undefined) | 15.9%
O=C(N1CCCCC1)N1CCN(c2ccc(Cl)nn2)C(=O)C1 | 8.24%
CC(OCC1CC1)C(=O)Nc1ccn(Cc2ccccc2)n1 (centres undefined) | 11.9%
O=S(=O)(N1CCCCC1)N1CCCN(CC2CCCO2)CC1 (centres undefined) | -3.94%
CN(Cc1ccccc1F)C(=O)COC(=O)c1cc(Cl)c[nH]1 | 12.4%
CCN(CC(C)O)C(=O)Nc1cnn(CCOC)c1 (centres undefined) | -11.6%
O=C1CSCN1Cc1nc(-c2ccc(N3CCCCC3)cc2)no1 | -6.79%
CSCCC(NC(N)=O)C(=O)NCc1cnn(-c2ccccc2)c1 (centres undefined) | 5.79%
Cn1cc(C2CCCN2C(=O)CS(=O)(=O)C2CCCC2)cn1 (centres undefined) | -4.8%
CC(=O)c1c(C)cc(C)c(CS(=O)(=O)c2nccn2C)c1C | -4.28%
CCc1nnc2n1CCN(C(=O)CCOc1ccc(C)cc1C)C2 | 2.93%
COCc1nccc(C2CCCN(Cc3ccc(SC)cc3)C2)n1 (centres undefined) | 23.4%
FC(F)(F)C1CCCn2c(CNCc3cccs3)nnc21 (centres undefined) | 3.79%
Cc1cc(=O)n2ncnc2n1CC(O)c1cc(Cl)ccc1Cl (centres undefined) | 3.19%
CCN(CC)c1ccc(NS(=O)(=O)c2cnn(C(C)C)c2)cn1 | 5.02%
Cc1n[nH]c(C)c1NC(=O)CN1CCCC1Cn1cncn1 (centres undefined) | 15.5%
COc1cccc(CNCCc2cc(F)cc3c2OCOC3)c1OC | 4.32%
Cc1cc(C)n(CC2CN(CCc3ccncc3)CCO2)n1 (centres undefined) | 0.347%
Cc1cc(CN(Cc2ccccc2)C(C)CN2CCOCC2)no1 (centres undefined) | 4.69%

SMILES | cytotoxicity at 10 µM
CNC(=O)NC(=O)CCSc1ccccc1C | 4.11%
CCc1noc(CCCC(=O)Nc2cc(C(F)(F)F)c[nH]c2=O)n1 | -4.84%
COc1cccc(CNCCNS(=O)(=O)Cc2ccccc2)c1 | 13.4%
O=C(Nc1cccnc1-n1cccn1)N1CCCC(N2CCCC2)C1 (centres undefined) | 8.53%
COc1ccc(C)c2c1N(C(=O)c1ccc3nnc(C)n3c1)CCC2 | 2.84%
CCOc1ccc(NC(=O)N2CCC(n3cncn3)CC2)cc1Cl | -7.22%
Cc1cnn(CCCNCc2csc(COc3ccccc3)n2)c1 | 5.34%
CS(=O)(=O)c1cc(S(N)(=O)=O)ccc1NCC1CCCO1 (centres undefined) | 6.26%
Cn1cc(NC(=O)c2ccccn2)cc(Br)c1=O | -12.8%
CN(Cc1ccco1)Cc1ccccc1CNC(=O)c1ccc[nH]1 | -4.11%
CCc1ncc2c(n1)CN(Cc1nnc(C)o1)CC2 | -12.1%
COc1ncnc2c1CCN(CC1CCOC1)CC2 (centres undefined) | -68.9%
Cn1ccc(-c2cc(C(=O)N3CCOCC3)c3ccccn23)n1 | 7.9%
COCCNC(=O)[C@H]1C[C@@H]2CCN(Cc3ccoc3)C[C@H]2O1 | 2.31%
CN(C)C(C(=O)N1CCN(CCn2cccc2)CC1)c1ccc(F)cc1 (centres undefined) | -14.9%
COc1cccc2ccc(CN3CCN(c4cccnc4)CC3)nc12 | -8.66%
Cn1ccnc1CN(CCO)Cc1ccc(C(F)(F)F)cc1 | -17.3%
CCCn1cc(-c2cc(C(=O)N(C)C)c3ccc(OC)cc3n2)cn1 | 6.22%
COCCN1CCC(CN(CC2CCCO2)C(=O)C2CCOCC2)CC1 (centres undefined) | -0.401%
O=S(=O)(c1c(Cl)nc2sccn12)N1CCCC2(CCNC2)C1 (centres undefined) | 8.64%
Nc1cc(C(=O)N2CCOC(Cc3cccc(C(F)(F)F)c3)C2)ccn1 (centres undefined) | -1.97%
Cc1cc(CN(C)c2nc(-c3ccco3)nc3c2CCN(C)CC3)on1 | 9.34%

SMILES | cytotoxicity at 10 µM
Cc1c[nH]c(CN(C)C(=O)[C@@]23CNC[C@@H]2CN(c2ncccn2)C3)n1 | -2.4%
NCCN1C(=O)CC[C@H]2CN(Cc3ccc4occc4c3)CC[C@H]21 | -1.14%
CC(=O)NCCn1ccnc1-c1cccc(C(C)N(C)C)c1 (centres undefined) | 2.4%
Cc1cc(C(=O)N2C[C@@H](CN3CCOCC3)C[C@H](CO)C2)nc(C)n1 | 3.63%
O=C(NCc1ccccc1-n1cccn1)C1CC2(CCNCC2)CN1 (centres undefined) | -0.413%
CCCc1nc(CN(CC)C(=O)c2ccc(OC)c(OC)c2)no1 | -6.93%
COc1ccccc1OCCCN1CC=C(c2cnn(C)c2)CC1 | 8.32%
CCCN(Cc1nccn1C)C(=O)c1cc(C(C)C)on1 | 4.24%
CCn1cncc1CNC(=O)c1ccc(C2CCCN2C(=O)COC)s1 (centres undefined) | 6.48%
CCc1cc(N2CCC(NCCc3nc(C)c(C)s3)CC2)nc(C)n1 | 0.902%
CC(C)(C)NC(=O)c1ccccc1NC(=O)c1ccncc1 | -10.3%
O=C(O)C(c1ccc2c(c1)OCCO2)N1CCC(N2CCOCC2)CC1 (centres undefined) | -0.809%
O=C(c1cc(=O)[nH]c(=O)[nH]1)N1CCCCC1c1ccc(F)cc1 (centres undefined) | -10.2%
CC(C)c1nc(C2CCCN(C(=O)c3ccc(N(C)C)nn3)C2)no1 (centres undefined) | -9.71%
CCN(CC)c1ccc(C(=O)N2CCC(c3nc(C)no3)CC2)cn1 | -7.42%
CN(CC(=O)N1CCCC1)C(=O)Cc1csc(-c2ncccn2)n1 | -9.51%
O=C(NCc1ccc(-c2ccn[nH]2)cc1)N1CCC(N2CCCC2)C1 (centres undefined) | -8.35%
Cc1cccc(-c2ccc(C(=O)NCC(C)(C)C(N)=O)c(=O)[nH]2)c1 | -10.5%
CNC(=O)C1CCC(NC(=O)N(C)Cc2c(C)noc2C)CC1 (centres undefined) | -13.7%
O=C(Nc1cn[nH]c1)c1ccc(O)nc1 | -1.09%
CC(C)c1nc(C2CCCN2CC(=O)N2CCNC2=O)no1 (centres undefined) | -8.96%
CC(NC(=O)NCCn1ccnc1)c1ccc2c(c1)NC(=O)CO2 (centres undefined) | -7.36%

SMILES | cytotoxicity at 10 µM
COc1ccc2cc(C(=O)N3CCCCC3CC(N)=O)[nH]c2c1 (centres undefined) | -12.3%
O=C(NCCNC(=O)c1scnc1Cl)c1ccccc1 | 8.45%
CCc1n[nH]c(C2CN(Cc3nccn3CC)CCO2)n1 (centres undefined) | -1.85%
CC(C)c1nccn1C1CCCN(C(=O)c2ccc3[nH]nnc3c2)C1 (centres undefined) | 1.9%
O=C1CCCCN1c1cccc(CNC2CCCC2)c1 | 6.86%
Cc1noc([C@@H]2C[C@H]3OCC[C@H]3N(CC3CCCC3)C2)n1 | -77.5%
CN(Cc1cn2c(n1)CN(C(=O)CC1CC1)CC2)Cc1ccco1 | -2.21%
CN(C)C[C@H]1OC[C@@H]2CCN(C(=O)c3ccc[nH]3)C[C@@H]21 | 5.41%
CC(=O)N1CC(=O)N(c2cnn(C)c2)CC12CCN(CC1CC1)C2 (centres undefined) | -2.58%
CNC(=O)[C@H]1C[C@@H]2CN(S(=O)(=O)c3ccccc3)C[C@@H]2N1C | -5.27%
O=C(c1cccc(Cl)c1)N1CC[C@H]2[C@H]1CCN2CC1CCOCC1 | -0.696%
O=C(NC1CC1)[C@@H]1C[C@@H]2CCN(Cc3ccccc3)C[C@H]2O1 | -68%
O=C(c1ccncc1F)N1CCc2onc(COc3cccnc3)c2C1 | -70.6%
CN1CCn2c(-c3ccccc3)cnc2C12CCN(CC1CC1)CC2 | 5.35%
COc1ccc(CN2CCc3c(CNC(=O)CC#N)nn(C)c3C2)cc1 | 9.67%
CC(=O)N1[C@H](CN(C)C)C[C@@H]2CN(C(=O)c3cccc(F)c3)CC[C@@H]21 | 5.85%
COCCN1CCOCC12CCN(C(=O)c1cccnc1)CC2 | -73.1%
COCC1CN(Cc2ccncc2)Cc2nn(CC3CC3)cc21 (centres undefined) | -73.7%
CS(=O)(=O)NCc1cnc2n1CCN(Cc1ccsc1)CC2 | -7.96%
O=C(C1CN(CC2CCOCC2)CC12CCOCC2)N1CCCC1 (centres undefined) | 6.65%
c1ccc(CNc2ncc(CN3CC[C@@H]4CC[C@H](C3)N4)cn2)cc1 | -3.8%
